Experimental data published in publication PMC12199099 (British Journal of Clinical Pharmacology, 2025).
Values joined by “and” are separate entries in the source; they are usually repeats but may differ in a detail not shown here. Equal entries are not always repeated.

What was measured:
[1] = tested on: BTK; conditions: cited from earlier work
[2] = used for total active concentration; cited from earlier work
[3] = humans, cited from earlier work
[4] = Population pharmacokinetic; type: in vivo, human; conditions: for geometric mean AUC24h,ss higher in Chinese patients than in White patients / geometric mean C max,ss higher in Chinese patients than in White patients: 100 mg BID, empirical Bayes estimates, Chinese n = 105, White n = 512
In short: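 Pooled plasma acalabrutinib/ACP-5862 data from 14 trials, with China study intensive and sparse schedules, were fitted to the existing model. Parent: two-compartment, five transit compartments. Metabolite: two-compartment, formation fixed at 0.4 CL/F. BOV was on MTT and F1; BSV on clearances and volumes. Race (East Asian vs non-East Asian), PPI, ECOG and health status were tested as proportional shifts. Estimation used NONMEM SAEM/IMP, with BLQ handled by M3.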

[5] = tested on: R/R CLL/SLL; test: Exposure-efficacy; type: in vivo, human; conditions: for relationship between exposures and efficacy endpoints (BOR and SPD): Chinese patients with R/R CLL/SLL (n = 60), 100 mg BID
In short: (§1)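 Chinese pivotal phase 1/2 study (MCL n = 34; CLL n = 60). Per-patient acalabrutinib, ACP-5862 and total active moiety AUC_24h,ss and C_max,ss were taken from pop-PK post hoc estimates. Total active moiety was adjusted for BTK potency and protein binding. Best overall response was assessed by an independent review committee: CR/PR/SD/PD for MCL, PR/PRL/SD for CLL/SLL. SPD change from baseline was also scored. Analysis was graphical plus logistic regression.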

[6] = tested on: R/R MCL; test: Exposure-efficacy; type: in vivo, human; conditions: for relationship between exposures and efficacy endpoints (BOR and SPD): Chinese patients with R/R MCL (n = 34), 100 mg BID
In short: as §1

[7] = type: in vivo, human; conditions: noncompartmental analysis, patients with intensive PK sampling
[8] = Exposure-safety; type: in vivo, human
In short: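 Pooled seven studies (six global plus China; n = 476). Endpoints were incidence of grade ≥2 AEs, grade ≥3 AEs, and grade ≥2 AEs of clinical interest occurring in ≥5% of patients (MedDRA v21.1). Post hoc pop-PK steady-state exposures (acalabrutinib AUC_24h,ss primary) were related to AE incidence by graphical plots and logistic regression with 95% CI. Analysis was run for the global and Chinese populations.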

[9] = cited from earlier work
[10] = tested on: breast cancer‐resistance protein (BCRP); conditions: cited from earlier work
[11] = radio-labelled dose, humans; cited from earlier work
[12] = tested on: BTK; conditions: 100 mg BID, clinical pharmacodynamic data; cited from earlier work
[13] = cited from earlier work; remark: listed apart in the source
[14] = at a 400 mg daily dose; cited from earlier work
[15] = tested on: CYP3A enzymes; conditions: cited from earlier work
[16] = Chinese R/R CLL/SLL, n = 60, 100 mg BID
[17] = Chinese R/R MCL, n = 34, 100 mg BID

## CC#CC(=O)NCCCC(=O)c1nc(-c2ccc(C(=O)Nc3ccccn3)cc2)c2c(N)nccn12 [ACP‐5862]
[1]
  potency for BTK inhibition compared with acalabrutinib: approximately 0.5 fold
[2]
  free fraction (fu): 0.013
[3]
  mean terminal half‐life: 6.6 h
[4]
  geometric mean AUC24h,ss higher in Chinese patients than in White patients: 28%
  geometric mean C max,ss higher in Chinese patients than in White patients: 28%
[4]; final model fixed effect
  CLM/F, apparent clearance of metabolite, estimate (RSE %): 21.5 (0.6) L/h
  QM/F, apparent intercompartmental clearance for metabolite, estimate (RSE %): 21.1 (2.9) L/h
  VcM/F, apparent volume of the central compartment for metabolite, estimate (RSE %): 24.3 (1.7) L
  VpM/F, apparent volume of the peripheral compartment for metabolite, estimate (RSE %): 90.9 (1.3) L
[4]; random effect
  BSV CLM/F, estimate (RSE %): 13.2 (18.7) L/h
  BSV QM/F, estimate (RSE %): 62.4 (13.8) L/h
  BSV VcM/F, estimate (RSE %): 37.4 (13.7) L
  BSV VpM/F, estimate (RSE %): 29.3 (18.8) L
[5]
  relationship between exposures and efficacy endpoints (BOR and SPD): flat relationships
[6]
  relationship between exposures and efficacy endpoints (BOR and SPD): flat relationships

## CC#CC(=O)N1CCC[C@H]1c1nc(-c2ccc(C(=O)Nc3ccccn3)cc2)c2c(N)nccn12 [acalabrutinib]
[7]
  AUC higher in Chinese participants than in White patients: 48%
[8]; both Chinese patients and the overall population, 100–400 mg daily doses
  relationship of acalabrutinib AUC24h,ss with grade ≥2 or ≥3 adverse events: flat relationship
[8]; overall population, 100 mg BID
  relationship between acalabrutinib AUC24h,ss and grade ≥3 AEs: flat relationship
[8]; overall population, logistic regression, daily doses 100 to 400 mg
  relationship between acalabrutinib AUC24h,ss and grade ≥2 and grade ≥3 AEs: no statistically significant relationship
[9]
  incidence of atrial fibrillation and haemorrhage compared with ibrutinib: lower incidence
[3]; after oral administration
  median time to peak plasma concentration (T max): 0.75 h
[3]
  absolute bioavailability: 25%
  mean steady‐state volume of distribution (Vss): approximately 34 L
  mean terminal half‐life: 1.4 h
[4]
  geometric mean AUC24h,ss higher in Chinese patients than in White patients: 28%
  geometric mean C max,ss higher in Chinese patients than in White patients: 28%
[4]; covariate analysis
  CL/F higher in healthy participants than in patients with B‐cell malignancies: 64.5%
  Vp/F lower in healthy participants than in patients with B‐cell malignancies: 42.4%
  decrease in CL/F, ECOG performance status ≥2 compared with ECOG ≤1: 12.8%
  reduction of F1 by PPIs: 30.7%
[4]; final model fixed effect
  CL/F, apparent clearance of parent drug, estimate (RSE %): 130.3 (0.4) L/h
  Ka, first‐order absorption rate constant, estimate (RSE %): 1.4 (6.6) h^−1
  MTT, mean transit time, estimate (RSE %): 0.4 (5) h
  Q/F, apparent intercompartmental clearance for parent drug, estimate (RSE %): 19.5 (1.3) L/h
  Vc/F, apparent volume of the central compartment for parent drug, estimate (RSE %): 28.8 (4.5) L
  Vp/F, apparent volume of the peripheral compartment for parent drug, estimate (RSE %): 105.6 (0.7) L
[4]; race covariate
  F higher in East Asian compared with non‐East Asian individuals: 23% and ~ 23%
  Vp/F lower in East Asian compared with non‐East Asian individuals: 38%
[4]; random effect
  BOV F1, between‐occasion variability, estimate (RSE %): 52.9 (1.7)
  BOV MTT, between‐occasion variability, estimate (RSE %): 125 (2.2) h
  BSV CL/F, between‐subject variability, estimate (RSE %): 23.2 (5.6) L/h
  BSV Vc/F, estimate (RSE %): 306 (6.3) L
  BSV Vp/F, estimate (RSE %): 35.9 (6.9) L
[4]; relative change (1 + estimate)
  CL/F_ECOG2+, covariate effect of ECOG on CL/F, estimate (RSE %): −0.128 (43.9)
  CL/F_HEALTHGP, covariate effect of healthy individuals on CL/F, estimate (RSE %): 0.645 (17.1)
  Vp/F_HEALTHGP, covariate effect of healthy individuals on Vp/F, estimate (RSE %): −0.424 (5.9)
[5]; [16]
  best overall response PR, number of patients: 50
  best overall response PRL, number of patients: 2
  best overall response SD, number of patients: 6
[5]
  relationship between exposures and efficacy endpoints (BOR and SPD): flat relationships
[10]
  BCRP substrate status: substrate
[11]
  dose excreted as unchanged acalabrutinib in urine and faeces: less than 2%
  dose recovered in the faeces: 84%
  dose recovered in the urine: 12%
[12]
  BTK occupancy over 24 h: maximal
[6]; [17]
  best overall response CR, number of patients: 12
  best overall response PD, number of patients: 4
  best overall response PR, number of patients: 16
  best overall response SD, number of patients: 1
[6]
  relationship between exposures and efficacy endpoints (BOR and SPD): flat relationships
[13]
  solubility, pH dependence: solubility decreasing with increasing pH
[14]
  maximum tolerated dose: not observed
[15]
  metabolism by CYP3A enzymes into ACP‐5862: predominantly metabolized
